Measured values reported in ChEMBL document CHEMBL1157573, “BRAF inhibitors based on an imidazo[4,5]pyridin-2-one scaffold and a meta substituted middle ring” (J Med Chem, 2010).

Legend:
[1] = biological target: T1, Serine/threonine-protein kinase B-raf (Homo sapiens, UniProt P15056, V600E); test: Inhibition of BRAF V600E mutant-mediated ERK phosphorylation in human WM266.4 cells; format: cell-based
[2] = biological target: T1, Serine/threonine-protein kinase B-raf; test: Inhibition of human BRAF V600E mutant expressed in Sf9 cells
[3] = Antiproliferative activity against human WM266.4 cells after 6 days by SRB assay; format: functional; conditions: WM 266-4, 144 h
Procedure, shortened: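 SRB cell proliferation assay on WM266.4 melanoma cells, which carry mutant BRAF. Growth inhibition is reported as GI50.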

T1 sequence (P15056 2-766 V600E limits assumed): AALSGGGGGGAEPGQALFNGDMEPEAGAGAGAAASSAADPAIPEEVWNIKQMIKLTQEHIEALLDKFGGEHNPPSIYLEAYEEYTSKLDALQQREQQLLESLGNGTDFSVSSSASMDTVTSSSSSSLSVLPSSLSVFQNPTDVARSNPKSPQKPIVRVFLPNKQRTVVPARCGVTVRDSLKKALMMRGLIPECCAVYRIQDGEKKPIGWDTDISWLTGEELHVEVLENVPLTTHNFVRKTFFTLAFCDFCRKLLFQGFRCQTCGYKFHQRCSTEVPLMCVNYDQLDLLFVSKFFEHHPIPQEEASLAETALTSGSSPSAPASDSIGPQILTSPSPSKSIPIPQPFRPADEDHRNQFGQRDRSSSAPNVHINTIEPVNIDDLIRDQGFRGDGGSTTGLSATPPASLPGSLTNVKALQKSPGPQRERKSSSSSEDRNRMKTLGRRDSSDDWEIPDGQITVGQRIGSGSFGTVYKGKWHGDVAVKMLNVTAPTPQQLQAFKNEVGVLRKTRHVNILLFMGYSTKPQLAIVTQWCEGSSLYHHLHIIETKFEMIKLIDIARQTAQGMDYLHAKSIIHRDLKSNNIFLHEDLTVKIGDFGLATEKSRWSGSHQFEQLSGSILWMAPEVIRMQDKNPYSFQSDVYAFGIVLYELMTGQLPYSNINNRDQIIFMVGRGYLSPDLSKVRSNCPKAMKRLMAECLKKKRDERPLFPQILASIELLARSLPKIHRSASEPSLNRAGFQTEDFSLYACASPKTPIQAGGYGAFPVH

| Structure (SMILES) | IC50 [1] [µM] | IC50 [2] [µM] | GI50 [3] [µM] |
| --- | --- | --- | --- |
| O=c1[nH]c2nccc(Oc3cccc(NS(=O)(=O)c4cccc(OC(F)(F)F)c4)c3)c2[nH]1 | 94 | 11.3 | 0.83 |
| O=C(Nc1cccc(Oc2ccnc3[nH]c(=O)[nH]c23)c1)c1cnn(-c2ccccc2)c1C(F)(F)F | 38 | > 100 | 3.3 |
| O=C(Nc1cccc(Oc2ccnc3[nH]c(=O)[nH]c23)c1)c1ccc2sccc2c1 | 66 | 22 | 1.5 |
| O=C(Nc1cccc(Oc2ccnc3[nH]c(=O)[nH]c23)c1)c1cccc(OC(F)(F)F)c1 | 7.56 | 0.014 | 1 |
| O=C(Nc1cccc(Oc2ccnc3[nH]c(=O)[nH]c23)c1)c1cccc2ccccc12 | 29 | 0.92 | 23 |
| O=C(Nc1cccc(Oc2ccnc3[nH]c(=O)[nH]c23)c1)c1cccc(-n2cccc2)c1 | 20.4 | 0.057 | 1.1 |
| O=C(Nc1ccc(Oc2ccnc3[nH]c(=O)[nH]c23)cc1)Nc1ccc(Cl)c(C(F)(F)F)c1 |  | 0.023 |  |
| O=C(Nc1ccc(Oc2ccnc3[nH]c(=O)[nH]c23)cc1)c1ccc(Br)cc1 |  | 14 |  |
| Cc1ccc(Oc2ccnc3[nH]c(=O)[nH]c23)cc1NC(=O)c1cccc(OC(F)(F)F)c1 | > 100 | > 10 |  |
| O=C(Nc1cccc(SC(F)(F)F)c1)c1cccc(Oc2ccnc3[nH]c(=O)[nH]c23)c1 | 13 | 0.187 | 9.2 |
| O=C(Nc1cccc(Oc2ccnc3[nH]c(=O)[nH]c23)c1)c1cccc2c1OCCCO2 | > 100 | > 100 | 48 |
| CCC(C)(C)c1cccc(C(=O)Nc2cccc(Oc3ccnc4[nH]c(=O)[nH]c34)c2)c1 | 3.1 | 0.04 |  |
| O=c1[nH]c2nccc(Oc3ccc(NS(=O)(=O)c4ccccc4)cc3)c2[nH]1 |  | 0.85 |  |
| O=C(Cc1cccc(C(F)(F)F)c1)Nc1cccc(Oc2ccnc3[nH]c(=O)[nH]c23)c1 | 17.8 | > 10 | 25.7 |
| O=C(Nc1cccc(Oc2ccnc3[nH]c(=O)[nH]c23)c1)c1cccc(SC(F)(F)F)c1 | 6.48 | 0.005 | 5.1 |
| O=c1[nH]c2nccc(Oc3cccc(NS(=O)(=O)c4ccccc4)c3)c2[nH]1 | 29.6 | 1.66 | 0.175 |
| O=C(Nc1cc(Oc2ccnc3[nH]c(=O)[nH]c23)ccc1Cl)c1cccc(OC(F)(F)F)c1 | > 100 | 0.24 | 35 |
| O=C(Nc1cc(F)cc(Oc2ccnc3[nH]c(=O)[nH]c23)c1)c1cccc(OC(F)(F)F)c1 | 16 | 0.033 | 2.4 |
| O=C(Nc1cccc(OC(F)(F)C(F)F)c1)c1cccc(Oc2ccnc3[nH]c(=O)[nH]c23)c1 | 8 | 0.24 | 0.677 |
| O=c1[nH]c2nccc(Oc3cccc(NS(=O)(=O)c4cccc5ccccc45)c3)c2[nH]1 | 21.3 | 25 | 0.85 |
| O=C(Nc1cccc(Oc2ccnc3[nH]c(=O)[nH]c23)c1)c1cc(Cl)cc(OC(F)(F)F)c1 | 14.6 | 0.071 | 6.5 |
| O=C(Nc1cccc(Oc2ccnc3[nH]c(=O)[nH]c23)c1)c1cccc(OC(F)(F)C(F)F)c1 | 5.7 | 0.023 | 0.841 |

| Structure (SMILES) | IC50 [1] [µM] | IC50 [2] [µM] | GI50 [3] [µM] |
| --- | --- | --- | --- |
| O=C(Nc1cccc(Oc2ccnc3[nH]c(=O)[nH]c23)c1)c1ccc(F)c(OC(F)(F)F)c1 | 27.7 | 0.049 | 7.4 |
| O=C(Nc1cccc(Oc2ccnc3[nH]c(=O)[nH]c23)c1)c1cc(OC(F)(F)F)ccc1F | 15 | 0.043 | 1.2 |
| Cc1ccc(-n2nc(C(C)(C)C)cc2NC(=O)Nc2cccc(Oc3ccnc4[nH]c(=O)[nH]c34)c2)cc1 | 0.83 | 0.128 | 0.705 |
| COc1ccc(NC(=O)c2cccc(OC(F)(F)F)c2)cc1Oc1ccnc2[nH]c(=O)[nH]c12 | > 100 | 0.34 |  |
| O=C(Nc1cccc(Oc2ccnc3[nH]c(=O)[nH]c23)c1)c1ccc(Cl)c(C(F)(F)F)c1 | 28 | 0.124 | 13.4 |
| O=C(Nc1cccc(Oc2ccnc3[nH]c(=O)[nH]c23)c1)c1cccc(N2CCCCC2)c1 | 15.4 | 0.047 | 9.6 |
| O=C(Nc1cccc(Oc2ccnc3[nH]c(=O)[nH]c23)c1)c1cccc(OC(F)(F)F)c1F | 6.7 | 0.015 | 0.57 |
| O=C(Nc1cccc(Oc2ccnc3[nH]c(=O)[nH]c23)c1)c1cccc(-n2ccnc2)c1 | > 100 | > 10 | 6.2 |
| Cc1ccc(-n2nc(C(F)(F)F)cc2NC(=O)c2cccc(Oc3ccnc4[nH]c(=O)[nH]c34)c2)cc1 | 14.8 | 0.5 | 32 |
| O=C(Nc1cccc(Oc2ccnc3[nH]c(=O)[nH]c23)c1)Nc1cc(C(F)(F)F)ccc1N1CCOCC1 | 42 | 0.74 | 16.7 |
| O=C(Nc1cccc(Oc2ccnc3[nH]c(=O)[nH]c23)c1)Nc1cc(C(F)(F)F)ccc1F | 12.2 | 0.026 | 1.6 |
| O=C(Nc1cc(Oc2ccnc3[nH]c(=O)[nH]c23)c(F)cc1F)c1cccc(OC(F)(F)F)c1 | 6.9 | 0.01 | 4.6 |
| O=C(Nc1cccc(Oc2ccnc3[nH]c(=O)[nH]c23)c1)c1cc(F)cc(N2CCOCC2)c1 | 21.1 | 0.062 | 25.1 |
| O=C(Nc1cccc(F)c1)Nc1cccc(Oc2ccnc3[nH]c(=O)[nH]c23)c1 | 50.2 | 2.75 | 3.3 |
| O=c1[nH]c2nccc(Oc3ccc(NS(=O)(=O)c4cccc(C(F)(F)F)c4)cc3)c2[nH]1 |  | > 100 |  |
| O=C(Nc1cccc(Oc2ccnc3[nH]c(=O)[nH]c23)c1)c1ccnn1-c1ccccc1 | 92 | > 100 | 15.6 |
| O=C(Nc1cccc(Oc2ccnc3[nH]c(=O)[nH]c23)c1)c1cccc(Br)c1 | 100 | 1.56 | 0.907 |
| CC(C)c1cc(C(=O)Nc2cccc(Oc3ccnc4[nH]c(=O)[nH]c34)c2)n(-c2ccccc2)n1 | 13.7 | 0.087 | 5.7 |
| O=c1[nH]c2nccc(Oc3cccc(NS(=O)(=O)c4cccc(C(F)(F)F)c4)c3)c2[nH]1 | 57 | 15.4 | 0.83 |
| Cc1ccc(-n2nc(C(F)(F)F)cc2NC(=O)Nc2cccc(Oc3ccnc4[nH]c(=O)[nH]c34)c2)cc1 | 4.8 | 0.4 | 4.28 |
| Cc1ccc(-n2nc(C(C)(C)C)cc2NC(=O)c2cccc(Oc3ccnc4[nH]c(=O)[nH]c34)c2)cc1 | 2.05 | 0.59 |  |
| O=C(Nc1cccc(Oc2ccnc3[nH]c(=O)[nH]c23)c1)c1ccc(C(F)(F)F)cc1 | > 100 | 0.73 |  |

| Structure (SMILES) | IC50 [1] [µM] | IC50 [2] [µM] | GI50 [3] [µM] |
| --- | --- | --- | --- |
| O=C(Nc1cccc(Oc2ccnc3[nH]c(=O)[nH]c23)c1)c1ccc2nsnc2c1 | > 100 | > 100 | 8.3 |
| O=C(Nc1cccc(OC(F)(F)F)c1)c1cccc(Oc2ccnc3[nH]c(=O)[nH]c23)c1 | 14.6 | 0.048 | 2.4 |
| CC(C)(C)c1cccc(C(=O)Nc2cccc(Oc3ccnc4[nH]c(=O)[nH]c34)c2)c1 | 3.5 | 0.017 | 1.83 |
| O=C(Nc1cc(Oc2ccnc3[nH]c(=O)[nH]c23)c(Cl)cc1Cl)c1cccc(OC(F)(F)F)c1 | > 100 | 0.77 | 1.2 |
| O=C(Nc1cc(C(F)(F)F)ccc1F)c1cccc(Oc2ccnc3[nH]c(=O)[nH]c23)c1 | 35 | 4.7 | 31 |
| Cc1c(NC(=O)c2cccc(OC(F)(F)F)c2)cccc1Oc1ccnc2[nH]c(=O)[nH]c12 | > 100 | > 10 |  |
| O=c1[nH]c2nccc(Oc3cccc(NCc4cccc(OC(F)(F)F)c4)c3)c2[nH]1 | > 100 | > 10 | 0.74 |
| O=C(Nc1cccc(Oc2ccnc3[nH]c(=O)[nH]c23)c1)Nc1ccc(F)c(F)c1 | 39 | 1.12 | 3.7 |
| COc1cc(NC(=O)c2cccc(OC(F)(F)F)c2)cc(Oc2ccnc3[nH]c(=O)[nH]c23)c1 | 16.6 | 0.064 |  |
| Cc1cc(C(=O)Nc2cccc(Oc3ccnc4[nH]c(=O)[nH]c34)c2)n(C)n1 | 79 | > 100 |  |
| CC(C)(C)c1cccc(NC(=O)Nc2cccc(Oc3ccnc4[nH]c(=O)[nH]c34)c2)c1 | 10.3 | 0.195 | 12.9 |
| CC(C)(C)c1cc(NC(=O)Nc2cccc(Oc3ccnc4[nH]c(=O)[nH]c34)c2)n(-c2ccc(F)cc2)n1 | 1.96 | 0.123 |  |
| O=C(Nc1cccc(Oc2ccnc3[nH]c(=O)[nH]c23)c1)c1ccccc1 | > 100 | 25.2 | 1.54 |
| O=c1[nH]c2nccc(Oc3cccc(NS(=O)(=O)c4ccc(Cl)c(C(F)(F)F)c4)c3)c2[nH]1 | 66 | 6.8 | 40 |
| O=C(Cc1cccc(OC(F)(F)F)c1)Nc1cccc(Oc2ccnc3[nH]c(=O)[nH]c23)c1 | 12.8 | > 10 | 29.4 |
| O=c1[nH]c2nccc(Oc3ccc(NS(=O)(=O)c4ccc(Cl)c(C(F)(F)F)c4)cc3)c2[nH]1 |  | > 100 |  |
| O=C(Nc1ccc(Oc2ccnc3[nH]c(=O)[nH]c23)cc1)c1ccc(Cl)c(C(F)(F)F)c1 |  | 15.9 |  |
| O=C(Cc1ccccc1)Nc1cccc(Oc2ccnc3[nH]c(=O)[nH]c23)c1 | > 100 | 87 |  |
| O=C(Nc1ccc(Oc2ccnc3[nH]c(=O)[nH]c23)cc1)c1cc(F)cc(N2CCOCC2)c1 |  | > 100 |  |
| CN(C)c1cccc(C(=O)Nc2cccc(Oc3ccnc4[nH]c(=O)[nH]c34)c2)c1 | 42 | > 100 |  |
| CC(C)(C)c1cc(C(=O)Nc2cccc(Oc3ccnc4[nH]c(=O)[nH]c34)c2)n(Cc2ccccc2)n1 | > 100 | > 100 |  |
